According to ChEMBL document CHEMBL1126240, “Structure-activity relationship studies of central nervous system agents. 5. Effect of the hydrocarbon chain on the affinity of 4-substituted 1-(3-chlorophenyl)piperazines for 5-HT1A receptor site” (J Med Chem, 1992):

Experiments:
[1] = target: T1, 5-hydroxytryptamine receptor 1A (Rattus norvegicus, UniProt P19327); test: In vitro ability to displace [3H]8-hydroxy-2-(di-n-propylamino) tetralin binding from 5-hydroxytryptamine 1A receptor site in rat brain hippocampus; assay type: tissue-based
T1 sequence (P19327 whole entry): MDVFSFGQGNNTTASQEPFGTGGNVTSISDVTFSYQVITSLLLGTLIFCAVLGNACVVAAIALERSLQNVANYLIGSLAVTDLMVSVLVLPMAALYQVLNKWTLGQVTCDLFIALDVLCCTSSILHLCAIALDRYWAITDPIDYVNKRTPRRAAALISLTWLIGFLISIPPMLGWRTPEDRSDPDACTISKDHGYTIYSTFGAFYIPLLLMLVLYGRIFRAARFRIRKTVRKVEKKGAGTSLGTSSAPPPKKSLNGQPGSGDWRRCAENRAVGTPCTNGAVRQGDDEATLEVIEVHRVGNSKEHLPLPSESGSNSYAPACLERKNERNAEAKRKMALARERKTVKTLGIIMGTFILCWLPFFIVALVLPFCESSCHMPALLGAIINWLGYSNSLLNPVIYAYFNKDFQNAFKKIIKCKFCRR

[2] = % ionization at the pH 7.4 at 37 degree Centigrade; assay type: ADME
Outline: (§1)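 Fraction ionized calculated from eq 1 using pKa2 measured by potentiometric titration at 37 °C, for pH 7.4 and 37 °C.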

[3] = target: T2, 5-hydroxytryptamine receptor 1A (Rattus norvegicus) (UniProt P19327); test: Ability to displace the protonated form of [3H]8-hydroxy-2-(di-n-propylamino)tetralin binding from labeled 5-hydroxytryptamine 1A receptor site in rat brain hippocampus; assay type: tissue-based
T2 sequence (whole entry): T1 sequence (P19327 whole entry)
Outline: (§2)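 Radioligand displacement in rat hippocampal tissue using [³H]-8-OH-DPAT as ligand, following a previously published protocol; affinity given as Ki for the protonated (AH+) species.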

[4] = Compound was evaluated for the Ionization constants at 37 degree Celsius pKa1; assay type: physicochemical; conditions: read-out: pKa1
Outline: (§3)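 Potentiometric titration at 37 °C; pKa values fitted to the titration data by nonlinear regression.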

[5] = Compound was evaluated for the Ionization constants at 37 degree Centigrade pKa2; assay type: physicochemical; conditions: read-out: pKa2; outline: as §3
[6] = target: T2, 5-hydroxytryptamine receptor 1A (Rattus norvegicus); test: Compound was evaluated for its ability to displace the protonated form of [3H]8-hydroxy-2-(di-n-propylamino)tetralin binding from labeled 5-HT 1A receptor site.; outline: as §2
[7] = Compound was evaluated for the percentage ionization at the pH 7.4 at 37 degree Centigrade; assay type: ADME; outline: as §1
[8] = target: T2, 5-hydroxytryptamine receptor 1A (Rattus norvegicus); conditions: Hippocampus

## CCCC(=O)N1CCN(c2cccc(Cl)c2)CC1
[1]
  Ki: 49 µM

## Clc1cccc(N2CC[N+]3(CCCC3)CC2)c1
[1]
  Ki: 7.22 µM

## CCN1CCN(c2cccc(Cl)c2)CC1
[2]
  Ionization: 75.5%
[3]
  KiAH: 166 nM
[1]
  Ki: 0.22 µM
[4]
  pKa: 2.48
[5]
  pKa: 7.89

## CCCCN1CCN(c2cccc(Cl)c2)CC1
[2]
  Ionization: 16.6%
[3]
  KiAH: 3.06 nM
[1]
  Ki: 0.0184 µM
[4]
  pKa: 2.43
[5]
  pKa: 6.7

## CCCCCCN1CCN(c2cccc(Cl)c2)CC1
[2]
  Ionization: 1.2%
[3]
  KiAH: 0.032 nM
[1]
  Ki: 0.00267 µM
[4]
  pKa: 2.57
[5]
  pKa: 5.49

## Clc1cccc(N2CCN(Cc3ccccc3)CC2)c1
[2]
  Ionization: 0.1%
[3]
  KiAH: 0.166 nM
[1]
  Ki: 0.166 µM
[5]
  pKa: 4.39

## CN1CCN(c2cccc(Cl)c2)CC1
[2]
  Ionization: 88.1%
[3]
  KiAH: 134 nM
[1]
  Ki: 0.152 µM
[4]
  pKa: 2.82
[5]
  pKa: 8.27

## CCC(C)N1CCN(c2cccc(Cl)c2)CC1 (stereo unspecified)
[2]
  Ionization: 21.6%
[3]
  KiAH: 27.4 nM
[1]
  Ki: 0.127 µM
[4]
  pKa: 2.32
[5]
  pKa: 6.84

## CC(=O)N1CCN(c2cccc(Cl)c2)CC1
[1]
  Ki: > 100 µM

## CC(C)N1CCN(c2cccc(Cl)c2)CC1
[2]
  Ionization: 64%
[3]
  KiAH: 102 nM
[1]
  Ki: 0.159 µM
[4]
  pKa: 2.37
[5]
  pKa: 7.65

## Clc1cccc(N2CCNCC2)c1 [CHLOROPHENYLPIPERAZINE]
[2]
  Ionization: 91.3%
[3]
  KiAH: 131 nM
[1]
  Ki: 0.143 µM
[5]
  pKa: 8.42

## CC1(C)CC(=O)N(CCCCN2CCN(c3ncccn3)CC2)C(=O)C1 [GEPIRONE]
[2]
  Ionization: 63.5%
[3]
  KiAH: 20.2 nM
[5]
  pKa: 7.64

## CCCN(CCC)C1CCc2cccc(O)c2C1 (stereo unspecified) [8-OH-DPAT]
[6]
  KiAH: 1.16 nM
[7]
  Ionization: 80.6%
[5]
  pKa: 8.02

## C=CCN1CCN(c2cccc(Cl)c2)CC1
[2]
  Ionization: 32.4%
[3]
  KiAH: 81.2 nM
[1]
  Ki: 0.251 µM
[4]
  pKa: 2.94
[5]
  pKa: 7.08

## O=C(c1ccccc1)N1CCN(c2cccc(Cl)c2)CC1
[1]
  Ki: > 100 µM

## CCCCCN1CCN(c2cccc(Cl)c2)CC1
[2]
  Ionization: 5.1%
[3]
  KiAH: 0.282 nM
[1]
  Ki: 0.00554 µM
[4]
  pKa: 2.46
[5]
  pKa: 6.13

## CCCN1CCN(c2cccc(Cl)c2)CC1
[2]
  Ionization: 31.9%
[3]
  KiAH: 38.9 nM
[1]
  Ki: 0.122 µM
[4]
  pKa: 2.39
[5]
  pKa: 7.07

## OCCN1CCN(c2cccc(Cl)c2)CC1
[2]
  Ionization: 24.9%
[3]
  KiAH: 50.3 nM
[1]
  Ki: 0.202 µM
[5]
  pKa: 6.92

## CCC(=O)N1CCN(c2cccc(Cl)c2)CC1
[1]
  Ki: 30.8 µM

## CC(C)C(=O)N1CCN(c2cccc(Cl)c2)CC1
[1]
  Ki: > 100 µM

## O=C(Cc1ccccc1)N1CCN(c2cccc(Cl)c2)CC1
[1]
  Ki: 14.8 µM

## O=C1c2ccccc2S(=O)(=O)N1CCCCN1CCN(c2ncccn2)CC1 [IPSAPIRONE]
[8]
  KiAH: 0.024 nM
[2]
  Ionization: 0.7%
[1]
  Ki: 0.0034 µM
[5]
  pKa: 5.25

## Clc1cccc(N2CCOCC2)c1
[1]
  Ki: > 100 µM
[4]
  pKa: 2.33
